Results as given in ChEMBL document CHEMBL3877308, “Design, synthesis and in vitro biological evaluation of oligopeptides targeting E. coli type I signal peptidase (LepB)” (Bioorg Med Chem, 2017).
≈ marks a conversion by molar mass, not a printed value.

Columns and labels:
[1] = target: Signal peptidase I (Escherichia coli K-12) (UniProt P00803); test: (§1) Inhibition of full length Escherichia coli His6-tagged LepB expressed in Escherichia coli C43(DE3) assessed as residual activity at 0.9765625 uM using dabcyl-VEVGGTATAGAFSRPGLE-(EDANS) as substrate preincubated for 10 mins followed by substrate addition measured for 2 hrs by FRET assay relative to control
Sequence of Signal peptidase I (Escherichia coli K-12) (P00803 whole entry): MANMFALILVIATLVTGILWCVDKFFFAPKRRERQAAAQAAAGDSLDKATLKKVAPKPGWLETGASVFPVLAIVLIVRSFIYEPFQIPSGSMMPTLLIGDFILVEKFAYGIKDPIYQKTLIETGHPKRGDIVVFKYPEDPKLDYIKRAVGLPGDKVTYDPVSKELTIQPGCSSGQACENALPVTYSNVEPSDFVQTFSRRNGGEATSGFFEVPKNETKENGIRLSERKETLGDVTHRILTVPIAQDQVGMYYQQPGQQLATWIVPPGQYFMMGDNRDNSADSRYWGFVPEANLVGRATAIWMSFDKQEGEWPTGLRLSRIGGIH
In short: (§2)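 Enzyme came from the membrane fraction, extracted with 1% reduced Triton X-100 and purified by metal-chelation chromatography in 0.5% detergent. FRET pair was dabcyl acceptor and EDANS donor. EcLepB (final about 50 nM) was pre-incubated with compound 10 min at 22 °C. Reaction was then run with 8 µM substrate, following the linear fluorescence increase at 22 °C for 2 h.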

[2] = target: Signal peptidase I (Escherichia coli K-12) (UniProt P00803); test: as §1, with “1.953125” for “0.9765625”; in short: as §2
Pseudomonas aeruginosa [3] = test: Antibacterial activity against wild type Pseudomonas aeruginosa PAO1 after 16 to 20 hrs by broth microdilution assay; format: functional
In short: (§3)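 MIC by broth microdilution in cation-adjusted Mueller-Hinton II medium, following EUCAST and CLSI guidelines; panel of Gram-negative strains plus S. aureus ATCC 29213.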

[4] = target: Signal peptidase I (Escherichia coli K-12) (UniProt P00803); test: Inhibition of full length Escherichia coli His6-tagged LepB expressed in Escherichia coli C43(DE3) at 100 uM using dabcyl-VEVGGTATAGAFSRPGLE-(EDANS) as substrate preincubated for 10 mins followed by substrate addition measured for 2 hrs by FRET assay relative to control; in short: as §2
Escherichia coli [5] = test: Antibacterial activity against Escherichia coli D22 harboring lpxC mutant after 16 to 20 hrs by broth microdilution assay; format: functional
In short: (§4)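 Broth microdilution MIC in cation-adjusted Mueller-Hinton II medium, following EUCAST and CLSI guidelines; tested on a panel of Gram-negative strains plus S. aureus ATCC 29213 (wild-type).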

Staphylococcus aureus = test: Antibacterial activity against wild type Staphylococcus aureus ATCC 29213 after 16 to 20 hrs by broth microdilution assay; format: functional; in short: as §3
[6] = target: Signal peptidase I (Escherichia coli K-12) (UniProt P00803); test: as §1, with “31.25” for “0.9765625”; in short: as §2
Escherichia coli [7] = test: Antibacterial activity against Escherichia coli CH3130 harboring tolC deletion mutant after 16 to 20 hrs by broth microdilution assay; format: functional; in short: as §4
[8] = target: Signal peptidase I (Escherichia coli K-12) (UniProt P00803); test: as §1, with “7.8125” for “0.9765625”; in short: as §2
[9] = target: Signal peptidase I (Escherichia coli K-12) (UniProt P00803); test: as §1, with “3.90625” for “0.9765625”; in short: as §2
Signal peptidase I [10] = target: T1, Signal peptidase I (Escherichia coli K-12, UniProt P00803); test: Inhibition of full length Escherichia coli His6-tagged LepB expressed in Escherichia coli C43(DE3) using dabcyl-VEVGGTATAGAFSRPGLE-(EDANS) as substrate preincubated for 10 mins followed by substrate addition measured after […] by FRET assay
T1 sequence (P00803 whole entry): as above

[11] = target: Signal peptidase I (Escherichia coli K-12) (UniProt P00803); test: as §1, with “62.5” for “0.9765625”; in short: as §2
[12] = target: Signal peptidase I (Escherichia coli K-12) (UniProt P00803); test: as §1, with “0.241406” for “0.9765625”; in short: as §2
[13] = target: Signal peptidase I (Escherichia coli K-12) (UniProt P00803); test: as §1, with “15.625” for “0.9765625”; in short: as §2
Klebsiella pneumoniae = test: Antibacterial activity against wild type Klebsiella pneumoniae […] after 16 to 20 hrs by broth microdilution assay; format: functional; in short: as §3
Pseudomonas aeruginosa [14] = test: Antibacterial activity against wild type Pseudomonas aeruginosa PAO750 harboring efflux defective mutant after 16 to 20 hrs by broth microdilution assay; format: functional; in short: as §4
[15] = target: Signal peptidase I (Escherichia coli K-12) (UniProt P00803); test: as §1, with “0.1220703” for “0.9765625”; in short: as §2
[16] = target: Signal peptidase I (Escherichia coli K-12) (UniProt P00803); test: Inhibition of full length Escherichia coli His6-tagged LepB expressed in Escherichia coli C43(DE3) assessed as residual activity at 250 uM using dabcyl-VEVGGTATAGAFSRPGLE-(EDANS) as substrate preincubated for 10 mins followed by substrate addition measured for 2 hrs by FRET assay relative to control; in short: as §2
Escherichia coli [17] = test: Antibacterial activity against wild type Escherichia coli ATCC 25922 after 16 to 20 hrs by broth microdilution assay; format: functional; in short: as §3
Acinetobacter baumannii = test: Antibacterial activity against wild type Acinetobacter baumannii ATCC 19606 after 16 to 20 hrs by broth microdilution assay; format: functional; in short: as §3
[18] = target: Signal peptidase I (Escherichia coli K-12) (UniProt P00803); test: as §1, with “0.4882812” for “0.9765625”; in short: as §2
[19] = target: Signal peptidase I (Escherichia coli K-12) (UniProt P00803); test: as §1, with “1000” for “0.9765625”; in short: as §2
Signal peptidase I [20] = target: T1, Signal peptidase I; test: Inhibition of full length Escherichia coli His6-tagged LepB expressed in Escherichia coli C43(DE3) using dabcyl-VEVGGTATAGAFSRPGLE-(EDANS) as substrate preincubated for 10 mins followed by substrate addition measured for 2 hrs by FRET assay
In short: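 Enzyme extracted from the membrane fraction with 1% reduced Triton X-100 and purified by metal-chelation chromatography in 0.5% detergent. Enzyme (final ~50 nM) was pre-incubated with compound for 10 min at 22 °C. The linear rise in EDANS donor fluorescence (dabcyl acceptor) was then followed at 22 °C for 2 h. IC50 came from non-linear regression of sigmoidal rate-versus-concentration curves.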

[21] = target: Signal peptidase I (Escherichia coli K-12) (UniProt P00803); test: Inhibition of full length Escherichia coli His6-tagged LepB expressed in Escherichia coli C43(DE3) assessed as residual activity at 125 uM using dabcyl-VEVGGTATAGAFSRPGLE-(EDANS) as substrate preincubated for 10 mins followed by substrate addition measured for 2 hrs by FRET assay relative to control; in short: as §2
[22] = target: Signal peptidase I (Escherichia coli K-12) (UniProt P00803); test: Inhibition of full length Escherichia coli His6-tagged LepB expressed in Escherichia coli C43(DE3) assessed as residual activity at 500 uM using dabcyl-VEVGGTATAGAFSRPGLE-(EDANS) as substrate preincubated for 10 mins followed by substrate addition measured for 2 hrs by FRET assay relative to control; in short: as §2

CCCCCCCCCC(=O)N1CCC[C@H]1C(=O)N[C@H](C(=O)N[C@@H](C)C(=O)N[C@@H](CC(N)=O)C(=O)N[C@@H](C)C=O)[C@H](C)O
Activity [1]: 48.7% | Activity [2]: 43.6% | MIC (Pseudomonas aeruginosa [3]): > 128 µg/mL | inhibition [4]: 100% | MIC (Escherichia coli [5]): > 128 µg/mL | MIC (Staphylococcus aureus): > 128 µg/mL | Activity [6]: 6.54% | MIC (Escherichia coli [7]): > 128 µg/mL | Activity [8]: 20.9% | Activity [9]: 34.7% | IC50 (Signal peptidase I [10]): 6.5 µM | Activity [11]: -0.871% | Activity [12]: 72.6% | Activity [13]: 13% | MIC (Klebsiella pneumoniae): > 128 µg/mL | MIC (Pseudomonas aeruginosa [14]): 128 µg/mL (≈ 210 µM) | Activity [15]: 77.4% | Activity [16]: -6.1% | MIC (Escherichia coli [17]): > 128 µg/mL | MIC (Acinetobacter baumannii): > 128 µg/mL | Activity [18]: 64.5% | Activity [19]: -5.5% | IC50 (Signal peptidase I [20]): 1.2 µM | Activity [21]: -3.34% | Activity [22]: -4.44%
